# Reference: ChEMBL document CHEMBL1123397, “Antiarrhythmic activity of 17 beta-aminoestratrienes. Comparison of 3-ols and 3-acetates with the corresponding 3-(3-amino-2-hydroxypropyl) ethers” (1986)
# Calls of active or inactive are those of the source. The calls are words filed in the database; no cut-off is given here.
# Legend:
# Cavia porcellus = species on record: Cavia porcellus; test: Concentration required to reduce maximum following frequencu (MFF) of isolated guinea pig atria by 25%; assay type: functional
# Summary of the method: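 Guinea pig left atria in an organ bath of Krebs solution at 35 °C, gassed with carbogen, electrically driven, isometric contractions recorded. Drugs added cumulatively; maximum following frequency determined 6 min after each concentration. Concentration reducing MFF by 25% (EC25) calculated from six preparations.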
# Mus musculus [1] = species on record: Mus musculus; test: ED 50 value against aconitine-induced arrhythmias in mice; IA is Inactive; assay type: functional, organism-based
# Summary of the method: (§1)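 Anaesthetised mice were given test compound intraperitoneally, then aconitine intravenously to induce arrhythmia. At least three doses were tested in separate groups (n = 6-10). ED50 is the dose raising the arrhythmogenic aconitine dose 50% above the control requirement.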
# Mus musculus [2] = species on record: Mus musculus; test: ED 50 value against aconitine-induced arrhythmias in mice; assay type: functional; summary of the method: as §1
# Rattus norvegicus [3] = test: Effective dose that antagonized arrhythmias evoked by coronary artery ligation in the rat was measured at 2.0 mg/kg dose; assay type: functional
# Rattus norvegicus [4] = test: Effect on heart rate after isoprenaline induced tachycardia in the anesthetized rat at 1 mg/kg dose; assay type: functional
# Summary of the method: (§2)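 Same ligation protocol in anaesthetised male Wistar rats. Heart rate was taken from the lead II ECG at three points: just before i.v. drug or vehicle, 14 min after it (just before isoprenaline 10 μg/kg), and 1 min after isoprenaline. Pre vs post rates and isoprenaline responses vs controls were compared by Student's t test. Mean ± SEM of 7-12 observations.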
# Rattus norvegicus [5] = test: Effect on heart rate before isoprenaline induced tachycardia in the anesthetized rat at 1 mg/kg dose; assay type: functional; summary of the method: as §2
# Rattus norvegicus [6] = test: Effect on heart rate on 1 min post isoprenaline induced tachycardia in the anesthetized rat at 1.0 mg/kg dose.; assay type: functional
# Summary of the method: (§3)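 Test drug or vehicle was given i.v., and isoprenaline (10 µg/kg) 14 min later. Heart rate was read from the lead II ECG just before drug, at 14 min (pre-isoprenaline) and 1 min after isoprenaline. Compared by Student's t test; 7–12 animals per group; mean ± SEM.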
# Rattus norvegicus [7] = test: Compound was tested for antagonism of Ventricular Fibrilloflutter (VF) evoked by coronary artery ligation in the rat measured at 1 mg/kg dose; assay type: functional, Heart
# Summary of the method: (§4)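 Male Wistar rats, anaesthetised and artificially ventilated, with left thoracotomy; silk suture under main left coronary artery. After stabilization, test drug or vehicle i.v.; 14 min later isoprenaline 10 μg/kg; 1 min after that the ligature was tightened and VF incidence recorded over 30 min. Carotid pressure and lead II ECG monitored continuously. 7-12 animals per group.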
# Rattus norvegicus [8] = test: Antagonism of Ventricular Fibrilloflutter (VF) evoked by coronary artery ligation in the rat measured at 2 mg/kg dose; assay type: functional, Heart; summary of the method: as §4
# Rattus norvegicus [9] = test: Mean change in heart rate recorded 14 min after the administration of compound.; assay type: functional; summary of the method: as §3
# Rattus norvegicus [10] = species on record: Rattus norvegicus; test: Maximum increase in heart rate evoked by isoprenaline.; assay type: functional; summary of the method: as §3
# Rattus norvegicus [11] = test: Effective dose that antagonized arrhythmias evoked by coronary artery ligation in the rat was measured at 1.0 mg/kg dose; assay type: functional
# Rattus norvegicus [12] = test: Effect on heart rate after isoprenaline induced tachycardia in the anesthetized rat at 2 mg/kg dose; assay type: functional; summary of the method: as §2
# Rattus norvegicus [13] = test: Effect on heart rate before isoprenaline induced tachycardia in the anesthetized rat at 2 mg/kg dose; assay type: functional; summary of the method: as §3
# Rattus norvegicus [14] = test: Effect on heart rate on 1 min post isoprenaline induced tachycardia in the anesthetized rat at 2.0 mg/kg dose.; assay type: functional; summary of the method: as §3
# Rattus norvegicus [15] = test: Compound was tested for antagonism of Ventricular Fibrilloflutter (VF) evoked by coronary artery ligation in the rat measured at 0.5 mg/kg dose; assay type: functional, Heart; summary of the method: as §4
# Rattus norvegicus [16] = test: Effective dose that antagonized arrhythmias evoked by coronary artery ligation in the rat was measured at 0.01 mg/kg dose; assay type: functional
# Rattus norvegicus [17] = test: Compound was tested for antagonism of Ventricular Fibrilloflutter (VF) evoked by coronary artery ligation in the rat measured at 0.01 mg/kg dose; assay type: functional, Heart; conditions: dose 0.1 mg/kg; in the assay text read “0.1 mg/kg” for “0.01 mg/kg”; summary of the method: as §4
# Rattus norvegicus [18] = test: Compound was tested for antagonism of Ventricular Fibrilloflutter (VF) evoked by coronary artery ligation in the rat measured at 0.05 mg/kg dose; assay type: functional, Heart; summary of the method: as §4
# Rattus norvegicus [19] = test: Effect of teh compound on heart rate on 1 min post isoprenaline induced tachycardia in the anesthetized rat at 2.0 mg/kg dose.; assay type: functional; summary of the method: as §2
SMILES,EC25 (Cavia porcellus) [µg/mL],ED50 (Mus musculus [1]),ED50 (Mus musculus [2]) [mg/kg],VF (Rattus norvegicus [7]) [%],VF (Rattus norvegicus [8]) [%],Change (Rattus norvegicus [9]) [%],Increase (Rattus norvegicus [10]) [%],Heart rate (Rattus norvegicus [12]) [beats min-1],Heart rate (Rattus norvegicus [13]) [beats min-1],other results
CNC1[C@H](O)C[C@H]2[C@@H]3CCc4cc(OCC(O)CNC(C)C)ccc4[C@H]3CC[C@]12C (stereo partly specified),21,inactive,–,–,–,–,–,–,–,–
CNC1CC[C@H]2[C@@H]3CCc4cc(O)ccc4[C@H]3CC[C@]12C (stereo partly specified),2.09,–,8.2,–,–,–,–,–,–,–
CC(C)NCC(O)COc1ccc2c(c1)CC[C@@H]1[C@@H]2CC[C@]2(C)C(N(C)C)CC[C@@H]12 (stereo partly specified),16.1,inactive,–,29,14,-4.4,1.6,–,–,ED50 at 2 mg/kg (Rattus norvegicus [3]): < 1 mg/kg; Heart rate (Rattus norvegicus [4]): 387 beats min-1; Heart rate (Rattus norvegicus [5]): 405 beats min-1; Heart rate (Rattus norvegicus [6]): 393 beats min-1
CN(C)C1[C@H](O)C[C@H]2[C@@H]3CCc4cc(OCC(O)CNC(C)(C)C)ccc4[C@H]3CC[C@]12C (stereo partly specified),17.1,inactive,–,38,0,-17.3,4.6,325,393,ED50 (Rattus norvegicus [11]): 0.5 mg/kg; Heart rate (Rattus norvegicus [14]): 340 beats min-1; VF (Rattus norvegicus [15]): 44%
CN(C)C1CC[C@H]2[C@@H]3CCc4cc(OCC(O)CNC(C)(C)C)ccc4[C@H]3CC[C@]12C (stereo partly specified),24.1,inactive,–,0,–,-6.9,3.4,–,–,ED50 (Rattus norvegicus [16]): 0.05 mg/kg; VF (Rattus norvegicus [17]): 25%; VF (Rattus norvegicus [18]): 38%; Heart rate (Rattus norvegicus [4]): 363 beats min-1; Heart rate (Rattus norvegicus [5]): 390 beats min-1; Heart rate (Rattus norvegicus [6]): 376 beats min-1
CC(=O)Oc1ccc2c(c1)CC[C@@H]1[C@@H]2CC[C@]2(C)C(N(C)C)[C@H](O)C[C@@H]12 (stereo partly specified),0.99,–,6.5,–,–,–,–,–,–,–
CNC1CC[C@H]2[C@@H]3CCc4cc(OCC(O)CNC(C)C)ccc4[C@H]3CC[C@]12C (stereo partly specified),11.9,inactive,–,–,–,-22.6,1,315,407,Heart rate (Rattus norvegicus [19]): 318 beats min-1
CN(C)C1CC[C@H]2[C@@H]3CCc4cc(O)ccc4[C@H]3CC[C@]12C (stereo partly specified),1.65,–,4.4,–,–,–,–,–,–,–
CNC1CC[C@H]2[C@@H]3CCc4cc(OCC(O)CNC(C)(C)C)ccc4[C@H]3CC[C@]12C (stereo partly specified),25.8,inactive,–,–,0,-13.4,0,335,387,ED50 at 2 mg/kg (Rattus norvegicus [3]): < 2 mg/kg; Heart rate (Rattus norvegicus [14]): 335 beats min-1
